Test results taken from ChEMBL document CHEMBL1138849, “5-substituted tetrazoles as bioisosteres of carboxylic acids. Bioisosterism and mechanistic studies on glutathione reductase inhibitors as antimalarials” (J Med Chem, 2004).

B1: Glutathione reductase, mitochondrial (Homo sapiens), P00390 (protein)
chain: MALLPRALSAGAGPSWRRAARAFRGFLLLLPEPAALTRALSRAMACRQEPQPQGPPPAAGAVASYDYLVIGGGSGGLASARRAAELGARAAVVESHKLGGTCVNVGCVPKKVMWNTAVHSEFMHDHADYGFPSCEGKFNWRVIKEKRDAYVSRLNAIYQNNLTKSHIEIIRGHAAFTSDPKPTIEVSGKKYTAPHILIATGGMPSTPHESQIPGASLGITSDGFFQLEELPGRSVIVGAGYIAVEMAGILSALGSKTSLMIRHDKVLRSFDSMISTNCTEELENAGVEVLKFSQVKEVKKTLSGLEVSMVTAVPGRLPVMTMIPDVDCLLWAIGRVPNTKDLSLNKLGIQTDDKGHIIVDEFQNTNVKGIYAVGDVCGKALLTPVAIAAGRKLAHRLFEYKEDSKLDYNNIPTVVFSHPPIGTVGLTEDEAIHKYGIENVKTYSTSFTPMYHAVTKRKTKCVMKMVCANKEEKVVGIHMQGLGCDEMLQGFAVAVKMGATKADFDNTVAIHPTSSEELVTLR
B2: Glutathione reductase (Plasmodium falciparum 3D7), O15770 (protein)
chain: MYKHRYFHFFFFFFFFLVSTKIIRSFTFLNNNTNLSNPVYFKKKANMVYDLIVIGGGSGGMAAARRAARHNAKVALVEKSRLGGTCVNVGCVPKKIMFNAASVHDILENSRHYGFDTKFSFNLPLLVERRDKYIQRLNNIYRQNLSKDKVDLYEGTASFLSENRILIKGTKDNNNKDNGPLNEEILEGRNILIAVGNKPVFPPVKGIENTISSDEFFNIKESKKIGIVGSGYIAVELINVIKRLGIDSYIFARGNRILRKFDESVINVLENDMKKNNINIVTFADVVEIKKVSDKNLSIHLSDGRIYEHFDHVIYCVGRSPDTENLNLEKLNVETNNNYIVVDENQRTSVNNIYAVGDCCMVKKSKEIEDLNLLKLYNEETYLNKKENVTEDIFYNVQLTPVAINAGRLLADRLFLKKTRKTNYKLIPTVIFSHPPIGTIGLSEEAAIQIYGKENVKIYESKFTNLFFSVYDIEPELKEKTYLKLVCVGKDELIKGLHIIGLNADEIVQGFAVALKMNATKKDFDETIPIHPTAAEEFLTLQPWMK

Experiments:
[1] = substrate: CC1=CC(=O)c2ccccc2C1=O; test: Michaelis-Menten constant against human glutathione reductase
Method in brief: (§1)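 Recombinant human or P. falciparum GR run as a quinone reductase without GSSG. Mix: 100 mM phosphate pH 7.0, 200 mM KCl, 100 μM NADPH, 1% DMSO, enzyme, and naphthoquinone at 10 levels from 10 to 400 μM. NADPH oxidation read at 340 nm (ε 6.22 mM⁻¹ cm⁻¹). Steady-state rates fitted to Michaelis–Menten by nonlinear regression to give Km and Vmax; kcat and kcat/Km calculated.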

[2] = compound: N[C@@H](CCC(=O)N[C@@H](CSSC[C@H](NC(=O)CC[C@H](N)C(=O)O)C(=O)NCC(=O)O)C(=O)NCC(=O)O)C(=O)O; test: Inhibitory concentration against glutathione reductase (In presence of NADPH); settings: Plasmodium falciparum
[3] = substrate: CC1=CC(=O)c2ccccc2C1=O; test: Michaelis-Menten constant against Plasmodium falciparum glutathione reductase; method in brief: as §1

Protein	Km [1]	Km [2]	Km [3]
B1	31.2 µM	–	–
B2	–	115 µM	82.2 µM
